Assays:
[1] = target: Neuronal acetylcholine receptor; alpha3/beta4 (Rattus norvegicus, UniProt P04757+P12392); experiment: In vitro binding affinity towards rat Nicotinic acetylcholine receptor alpha3-beta4 using 0.5 nM [3H]epibatidine; assay type: protein-complex assay
[2] = target: Neuronal acetylcholine receptor; alpha3/beta2 (Rattus norvegicus, UniProt P04757+P12390); experiment: In vitro binding affinity towards rat Nicotinic acetylcholine receptor alpha3-beta2 using 0.5 nM [3H]epibatidine; assay type: protein-complex assay
[3] = target: Neuronal acetylcholine receptor; alpha4/beta2 (Rattus norvegicus, UniProt P09483+P12390); experiment: In vitro binding affinity towards rat Nicotinic acetylcholine receptor alpha4-beta2 using 0.5 nM [3H]epibatidine; assay type: protein-complex assay
Summary of the method: (§1)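 Stably transfected cell lines, each expressing one rat nAChR subtype (α4β2 or α4β4), were used. Ki was derived from the radioligand Kd for each subtype.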

[4] = target: Neuronal acetylcholine receptor; alpha3/beta4 (Rattus norvegicus) (UniProt P04757+P12392); experiment: Agonistic activity as [86Rb+] efflux from KXalpha-3-beta-4R2 cells expressing rat Nicotinic acetylcholine receptor at 100 uM; assay type: functional
Summary of the method: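 KXα3β4R2 cells stably expressing functional rat α3β4 receptors were used. Agonism was read as stimulated 86Rb+ efflux in the presence of compound at 100 µM.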

[5] = target: Neuronal acetylcholine receptor; alpha2/beta2 (Rattus norvegicus, UniProt P12389+P12390); experiment: In vitro binding affinity towards rat Nicotinic acetylcholine receptor alpha2-beta2 using 0.5 nM [3H]epibatidine; assay type: protein-complex assay
[6] = target: Neuronal acetylcholine receptor; alpha2/beta4 (Rattus norvegicus, UniProt P12389+P12392); experiment: In vitro binding affinity towards rat Nicotinic acetylcholine receptor alpha2-beta4 using 0.5 nM [3H]epibatidine; assay type: protein-complex assay
[7] = target: Neuronal acetylcholine receptor; alpha4/beta4 (Rattus norvegicus, UniProt P09483+P12392); experiment: In vitro binding affinity towards rat Nicotinic acetylcholine receptor alpha4-beta4 using 0.5 nM [3H]epibatidine; assay type: protein-complex assay; summary of the method: as §1
Neuronal acetylcholine receptor; alpha4/beta4, sequence (P09483 whole entry): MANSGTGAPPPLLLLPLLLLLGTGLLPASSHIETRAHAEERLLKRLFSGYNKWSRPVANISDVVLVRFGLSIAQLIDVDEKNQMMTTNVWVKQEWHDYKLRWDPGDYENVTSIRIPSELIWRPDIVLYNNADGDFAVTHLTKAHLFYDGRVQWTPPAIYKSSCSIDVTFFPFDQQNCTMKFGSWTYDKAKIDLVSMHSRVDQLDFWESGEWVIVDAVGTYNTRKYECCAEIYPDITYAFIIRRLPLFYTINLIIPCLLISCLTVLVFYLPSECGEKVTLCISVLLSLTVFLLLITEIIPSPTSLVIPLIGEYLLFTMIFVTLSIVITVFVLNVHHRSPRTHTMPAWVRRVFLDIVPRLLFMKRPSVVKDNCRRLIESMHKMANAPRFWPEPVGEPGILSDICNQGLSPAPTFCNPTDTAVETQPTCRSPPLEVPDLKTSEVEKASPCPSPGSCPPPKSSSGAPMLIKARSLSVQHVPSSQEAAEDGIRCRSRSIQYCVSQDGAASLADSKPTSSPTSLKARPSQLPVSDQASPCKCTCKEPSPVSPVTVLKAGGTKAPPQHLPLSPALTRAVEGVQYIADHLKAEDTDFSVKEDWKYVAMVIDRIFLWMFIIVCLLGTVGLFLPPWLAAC
Neuronal acetylcholine receptor; alpha4/beta4, sequence (P12392 whole entry): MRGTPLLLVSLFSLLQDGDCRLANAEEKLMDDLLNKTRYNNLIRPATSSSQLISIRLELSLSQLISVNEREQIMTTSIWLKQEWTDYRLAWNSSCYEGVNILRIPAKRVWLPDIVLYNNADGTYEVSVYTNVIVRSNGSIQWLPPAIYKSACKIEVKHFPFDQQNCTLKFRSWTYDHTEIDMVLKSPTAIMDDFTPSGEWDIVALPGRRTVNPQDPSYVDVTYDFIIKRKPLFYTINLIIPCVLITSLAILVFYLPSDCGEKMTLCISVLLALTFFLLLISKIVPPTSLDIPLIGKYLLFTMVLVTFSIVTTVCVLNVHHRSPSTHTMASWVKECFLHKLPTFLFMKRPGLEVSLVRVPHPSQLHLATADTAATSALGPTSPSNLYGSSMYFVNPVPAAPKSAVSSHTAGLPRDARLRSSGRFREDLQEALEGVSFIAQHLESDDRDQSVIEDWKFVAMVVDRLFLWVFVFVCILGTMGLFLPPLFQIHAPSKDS

Neuronal acetylcholine receptor; alpha2/beta4, sequence (P12389 whole entry): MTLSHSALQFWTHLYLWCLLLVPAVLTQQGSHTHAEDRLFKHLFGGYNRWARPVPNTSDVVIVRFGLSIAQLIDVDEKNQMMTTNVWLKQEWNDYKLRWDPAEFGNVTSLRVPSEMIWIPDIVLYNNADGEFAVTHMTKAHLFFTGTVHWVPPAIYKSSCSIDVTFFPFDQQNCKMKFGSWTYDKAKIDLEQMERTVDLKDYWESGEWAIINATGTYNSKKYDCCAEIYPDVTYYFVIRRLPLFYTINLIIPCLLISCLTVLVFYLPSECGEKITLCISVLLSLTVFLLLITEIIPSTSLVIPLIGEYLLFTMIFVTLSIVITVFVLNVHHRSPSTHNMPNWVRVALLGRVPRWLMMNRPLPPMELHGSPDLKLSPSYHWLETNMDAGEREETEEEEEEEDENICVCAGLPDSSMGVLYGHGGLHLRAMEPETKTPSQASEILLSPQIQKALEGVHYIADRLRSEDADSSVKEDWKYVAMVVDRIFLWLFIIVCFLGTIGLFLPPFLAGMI
Neuronal acetylcholine receptor; alpha2/beta4, sequence (P12392 whole entry): as the sequence (P12392 whole entry) above
Neuronal acetylcholine receptor; alpha2/beta2, sequence (P12389 whole entry): as the sequence (P12389 whole entry) above
Neuronal acetylcholine receptor; alpha2/beta2, sequence (P12390 whole entry): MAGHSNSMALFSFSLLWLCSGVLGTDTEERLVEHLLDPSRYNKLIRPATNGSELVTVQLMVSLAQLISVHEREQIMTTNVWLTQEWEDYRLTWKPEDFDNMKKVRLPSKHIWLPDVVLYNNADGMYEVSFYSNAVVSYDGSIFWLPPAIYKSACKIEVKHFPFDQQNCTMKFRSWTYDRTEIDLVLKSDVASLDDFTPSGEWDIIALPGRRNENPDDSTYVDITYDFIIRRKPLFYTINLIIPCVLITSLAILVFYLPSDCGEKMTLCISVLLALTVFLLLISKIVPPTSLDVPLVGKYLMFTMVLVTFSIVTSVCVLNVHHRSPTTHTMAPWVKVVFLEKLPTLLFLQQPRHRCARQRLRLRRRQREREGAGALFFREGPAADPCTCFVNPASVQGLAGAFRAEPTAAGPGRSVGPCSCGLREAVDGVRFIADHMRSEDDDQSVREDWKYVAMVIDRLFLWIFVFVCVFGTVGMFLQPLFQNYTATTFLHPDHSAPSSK
Neuronal acetylcholine receptor; alpha3/beta2, sequence (P04757 whole entry): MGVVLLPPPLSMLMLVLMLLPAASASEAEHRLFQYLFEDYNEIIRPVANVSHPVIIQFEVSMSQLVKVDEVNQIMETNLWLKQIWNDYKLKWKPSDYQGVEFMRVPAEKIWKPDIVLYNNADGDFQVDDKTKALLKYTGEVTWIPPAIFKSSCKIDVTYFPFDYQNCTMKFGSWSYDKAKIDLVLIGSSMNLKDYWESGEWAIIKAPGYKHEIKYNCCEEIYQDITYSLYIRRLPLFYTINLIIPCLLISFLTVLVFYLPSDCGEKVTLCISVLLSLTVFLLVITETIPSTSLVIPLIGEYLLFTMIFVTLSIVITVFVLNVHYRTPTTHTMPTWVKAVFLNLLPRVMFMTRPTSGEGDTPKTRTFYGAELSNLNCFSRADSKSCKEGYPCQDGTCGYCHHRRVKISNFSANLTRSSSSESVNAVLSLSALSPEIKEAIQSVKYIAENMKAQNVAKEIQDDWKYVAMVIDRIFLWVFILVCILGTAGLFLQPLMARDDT
Neuronal acetylcholine receptor; alpha3/beta2, sequence (P12390 whole entry): as the sequence (P12390 whole entry) above
Neuronal acetylcholine receptor; alpha3/beta4, sequence (P04757 whole entry): as the sequence (P04757 whole entry) above
Neuronal acetylcholine receptor; alpha3/beta4, sequence (P12392 whole entry): as the sequence (P12392 whole entry) above
Neuronal acetylcholine receptor; alpha4/beta2, sequence (P09483 whole entry): as the sequence (P09483 whole entry) above
Neuronal acetylcholine receptor; alpha4/beta2, sequence (P12390 whole entry): as the sequence (P12390 whole entry) above

| SMILES | Ki [1] [nM] | Ki [2] [nM] | Ki [3] [nM] | Stimulation [4] [%] | Ki [5] [nM] | Ki [6] [nM] | Ki [7] [nM] |
| --- | --- | --- | --- | --- | --- | --- | --- |
| Cc1ccc(-c2cc(C3CC4CCC3N4)cnc2F)cc1 (stereo unspecified) | 29 | 0.078 | 0.028 | 1 | 0.035 | 0.541 | 1.22 |
| COc1ccc(-c2cc(C3CC4CCC3N4)cnc2Cl)cc1 (stereo unspecified) | 54.5 | 0.1 | 0.034 | 3.1 | 0.04 | 0.862 | 1.57 |
| Clc1ccc(C2CC3CCC2N3)cn1 (racemic) | – | – | – | 112 | – | – | – |
| CN1CCC[C@H]1c1cccnc1 | – | – | – | 100 | – | – | – |
| Fc1ncc(C2CC3CCC2N3)cc1-c1ccc(Cl)cc1 (stereo unspecified) | 256 | 0.339 | 0.062 | 3.2 | 0.064 | 4.12 | 3.99 |
| Fc1ccc(-c2cc(C3CC4CCC3N4)cnc2F)cc1 (stereo unspecified) | 405 | 0.504 | 0.078 | 3.6 | 0.079 | 6.12 | 6.42 |
| Cc1cccc(-c2cc(C3CC4CCC3N4)cnc2F)c1 (stereo unspecified) | 2400 | 9.27 | 0.898 | 0.1 | 1.11 | 31.3 | 36.7 |
| N#Cc1ccc(-c2cc(C3CC4CCC3N4)cnc2F)cc1 (stereo unspecified) | 289 | 0.351 | 0.039 | 36.8 | 0.066 | 3.67 | 3.6 |
| Cc1cc(-c2cc(C3CC4CCC3N4)cnc2F)ccc1F (stereo unspecified) | 2940 | 8.84 | 1.26 | 0.7 | 1.54 | 60.1 | 67.6 |
| Cc1ccc(-c2cc(C3CC4CCC3N4)cnc2Cl)cc1 (stereo unspecified) | 429 | 0.171 | 0.058 | 3.8 | 0.044 | 5.26 | 4.75 |
| Fc1ncc(C2CC3CCC2N3)cc1-c1ccccc1 (stereo unspecified) | 947 | 3.54 | 0.733 | 0.4 | 0.643 | 16.6 | 26 |
| Fc1ncc(C2CC3CCC2N3)cc1-c1ccc(Cl)c(Cl)c1 (stereo unspecified) | 334 | 2.31 | 0.28 | 2.7 | 0.245 | 6.99 | 7.36 |
| CN1C2CCC1C(c1cnc(Cl)c(-c3ccccc3)c1)C2 (stereo unspecified) | 15.4 | 0.158 | 0.032 | 3.9 | 0.053 | 0.24 | 1.57 |
| Clc1ncc(C2CC3CCC2N3)cc1-c1ccccc1 (stereo unspecified) | 24 | 0.122 | 0.039 | 6.1 | 0.037 | 0.47 | 1.15 |
